The values that follow come from PubChem BioAssay.

The source made the active and inactive calls.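 How the source made its calls, unless noted: active means inhibition above 20% together with a positive visual image hit; inconclusive means visual image hit but inhibition not above 20%; inactive means no visual image hit.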

Experiment [1] in a line: inhibitors of TNFa-induced NFkB p65 translocation, primary screen, imaging, HUVEC, MLSMR starter and 10KST1 sets (AID 438).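 Further: compound added about 3h40 before a 20 min TNFalpha stimulation.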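 On inhibition: signal is the nuclear over cytoplasmic p65 intensity ratio per well.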 The settings on record: HUVEC TNFa-induced p65 nuclear translocation; cell count: measured here: nuclei count (cytotoxicity indicator), at 2.08 µM; inhibition: at 2 µM, stronger effect = higher value, 0% TNFa-plus-vehicle, 100% no-TNFa wells.
The nature of experiment [2]: inhibitors of mutant huntingtin aggregation, primary screen, imaging, exon1htt(103Q)mCFP cells, high-content imaging (AID 483;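 active means visual image review flags a hit and inhibition of aggregation exceeds 20%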;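 further: compound exposure lasted 3 days before fixation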;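 on nuclei count: percent of the per-plate median nuclei count of sample wells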). To be noted: exon1htt(103Q)mCFP cell line, aggregate imaging, at 2 µM; inhibition of aggregation: stronger effect = higher value; nuclei count: measured here: cell count, toxicity.
The nature of experiment [3]: inhibitors of E-selectin induction by TNFa, primary screen, imaging, HUVEC, immunofluorescence, MLSMR starter and 10KST1 sets (AID 487;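 active means visually confirmed hit in the image check and inhibition above 20%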;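 on inhibition: signal is fraction of cell area covered by stained E-selectin grains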;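 on nuclei count: 100% = median nuclei count of all wells on the same plate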). To be noted: HUVEC TNFalpha-induced E-selectin immunofluorescence imaging, at 2 µM; inhibition: stronger effect = higher value; nuclei count: measured here: cell number, toxicity.
Experiment [4] addresses Voltage-gated potassium channel subunit beta-2 (Rattus norvegicus) (UniProt P62483). Description: KvBeta enzyme negative modulators, primary screen, biochemical, NADPH fluorescence (AID 622;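 active means fluorescence slope higher than the sample average by over 3 SD, cut at about -0.22 in these data, passing the limit was not always enough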;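 further: slope of raw intensity against log time taken from 70 to 1610 s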). To be noted: recombinant KvBeta, 4-cyanobenzaldehyde reduction, at 10 µM, stronger effect = higher value.
Experiment [5] shares this target. The experiment can be described thus: KvBeta positive modulators, primary screen, biochemical, NADPH fluorescence (AID 623;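 active means NADPH fluorescence slope more negative than the mean of all samples by about 3 SD, 99.7% confidence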;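 further: fluorescence intensity change per second fitted from 20 to 320 s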). To be noted: Recombinant KvBeta, NADPH fluorescence decrease slope, 10 min; at 10 µM; stronger effect = lower value.
The target in experiment [6] is Muscarinic acetylcholine receptor M4 (Homo sapiens) (UniProt P08173). Description: compounds altering M4/GIRK thallium flux, either direction, primary screen, M4 allosteric agonist project, cell-based, HEK293 M4/GIRK, BTC-AM (AID 625;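 active means fluorescence slope after compound addition differing from the mean of all tested samples at 99.7% confidence, mostly higher but some lower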;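 further: thallium influx through GIRK channels coupled to M4 in HEK293 cells with BTC-AM dye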). The settings on record: at 10 µM, actives lie on both sides. A digest of the protocol: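 assay system = HEK293 cells with M4 receptor and GIRK channels | medium = pH 7.3 thallium assay buffer | doses = 10 µM final, single point | timing = cells overnight at 37 °C, BTC-AM loading 1 h, reads 2 min total | signal = BTC-AM fluorescence, 1 Hz kinetic reads | read-out = post-addition slope, 15–24 s, of baseline-normalized fluorescence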

Experiment [7] in a line: inhibitors of Sendai virus-induced IRF3 signaling, primary screen, TLR/RLR signaling modifier project, cell-based, Sendai virus stimulus, luciferase, 10K MLSCN set (AID 602276;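 active means inhibition at or above 50% at 10 µM; inactive means inhibition below 50%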;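 further: firefly luciferase from ISG56 promoter only with Renilla not read in this screen; 0% = Sendai virus plus DMSO and 100% = medium plus DMSO without virus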). The settings on record: HEK293 RL24 IRF3 luciferase reporter, at 10 µM, stronger effect = higher value.
A short description of experiment [8]: inhibitors of poly I:C-induced TLR3 signaling, primary screen, cell-based, poly I:C stimulus, luciferase, 10K MLSCN set (AID 602277;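 active means inhibition of the reporter signal at or above 50%; inactive means inhibition below 50%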). To be noted: HEK293-TLR3 RL24 IRF3 luciferase reporter, at 10 µM, stronger effect = higher value.

A word on the inhibition: it is the relative decrease from the control value, in per cent.

Voltage-gated potassium channel subunit beta-2 (Rattus norvegicus), sequence (P62483 whole entry, looked up): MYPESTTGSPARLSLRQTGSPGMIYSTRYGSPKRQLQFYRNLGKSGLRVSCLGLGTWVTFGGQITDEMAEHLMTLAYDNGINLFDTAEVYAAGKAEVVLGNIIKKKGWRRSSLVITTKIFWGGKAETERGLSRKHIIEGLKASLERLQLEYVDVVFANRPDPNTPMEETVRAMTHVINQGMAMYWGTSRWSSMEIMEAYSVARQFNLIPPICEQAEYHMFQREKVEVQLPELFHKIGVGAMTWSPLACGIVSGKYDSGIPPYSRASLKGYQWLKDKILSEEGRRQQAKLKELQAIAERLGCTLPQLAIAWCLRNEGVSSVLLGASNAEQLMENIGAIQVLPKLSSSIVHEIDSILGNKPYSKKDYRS
Muscarinic acetylcholine receptor M4 (Homo sapiens), sequence (P08173 whole entry, looked up): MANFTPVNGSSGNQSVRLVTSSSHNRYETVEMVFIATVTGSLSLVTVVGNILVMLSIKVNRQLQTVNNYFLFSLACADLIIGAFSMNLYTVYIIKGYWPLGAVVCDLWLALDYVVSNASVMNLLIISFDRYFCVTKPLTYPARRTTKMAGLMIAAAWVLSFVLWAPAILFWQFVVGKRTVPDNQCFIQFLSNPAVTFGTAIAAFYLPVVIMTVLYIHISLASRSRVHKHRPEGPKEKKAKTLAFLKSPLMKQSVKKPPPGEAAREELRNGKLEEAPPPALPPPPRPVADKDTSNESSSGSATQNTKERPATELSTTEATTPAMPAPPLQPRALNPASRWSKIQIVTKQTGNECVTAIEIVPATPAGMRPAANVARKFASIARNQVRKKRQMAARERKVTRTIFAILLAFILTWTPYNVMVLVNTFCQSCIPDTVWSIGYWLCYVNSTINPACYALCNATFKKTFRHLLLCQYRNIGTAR

Turning to `O=C(N1CCCCCC1)N1CCN(C(=O)N2CCOCC2)CC1`, in experiment [1], the cell count turned out to be 437. The inhibition in experiment [1] was -13.3% (inactive); in experiment [3], -24.8% (inactive); in experiment [7], 3.08% (inactive); in experiment [8] it was -6.18% (inactive). The inhibition of aggregation in experiment [2] was 7.7% (inactive). Also, the nuclei count in experiment [2] came to 99.6%; in experiment [3], 134%. In addition, the values for the fluorescence slope in experiment [4] and in experiment [6] were -0.563 (inactive) and 0.00574 (inactive), respectively. Also, the NADPH fluorescence slope in experiment [5] is -1.7e-05 (inactive).
For the molecule `COc1ccc(C2C(=O)N(C3CCCCC3)CC(=O)N2Cc2ccco2)cc1` (centres undefined), the cell count in experiment [1] is 632. Moreover, the inhibition is -15% (inactive) in experiment [1], -26.6% (inactive) in experiment [3], 16.7% (inactive) in experiment [7] and 22.1% (inactive) in experiment [8]. The inhibition of aggregation in experiment [2] was -40.5% (inactive). Besides, the values for the nuclei count in experiment [2] and in experiment [3] were 124% and 101%, respectively. Also, the values for the fluorescence slope in experiment [4] and in experiment [6] were -0.526 (inactive) and 0.00562 (inactive), respectively. Moreover, the NADPH fluorescence slope in experiment [5] is 1.7e-05 (inactive).
For the molecule `CC(C)CCNC(=O)NC(=O)CSc1nnc(-c2ccccc2F)n1N`, the cell count in experiment [1] worked out at 572. For the same molecule, the inhibition in experiment [1] is 0.4% (inactive); in experiment [3], -223% (inactive); in experiment [7], -9.04% (inactive); in experiment [8], -3.83% (inactive). In experiment [2], the inhibition of aggregation is -5.6% (inactive). Moreover, the nuclei count stood at 104% in experiment [2] and 178% in experiment [3]. The fluorescence slope in experiment [4] is -0.517 (inactive); in experiment [6], 0.00509 (inactive). For the same molecule, the NADPH fluorescence slope in experiment [5] was 9.8e-05 (inactive).
For `Cc1nc(C)c(C(=O)Nc2ccc(C)c(F)c2)o1`, the cell count in experiment [1] is 600. Also, the inhibition in experiment [1] is -4.5% (inactive); in experiment [3] it was -2.7% (inactive); in experiment [7] it was 4.25% (inactive); in experiment [8], -10.3% (inactive). Moreover, in experiment [2], the inhibition of aggregation was 19.4% (inactive). Further, the figures for the nuclei count in experiment [2] and in experiment [3] were 97.5% and 120%, respectively. Further, the fluorescence slope in experiment [4] was -0.335 (inactive); in experiment [6], 0.00567 (inactive). For the same molecule, the NADPH fluorescence slope in experiment [5] is -5.2e-05 (inactive).
Turning to `CCOc1ccc(OCC)c2sc(C)nc12`, the cell count in experiment [1] was 339. Besides, the inhibition was 2.4% (inactive) in experiment [1], 1% (inactive) in experiment [3], 12.4% (inactive) in experiment [7] and -8.47% (inactive) in experiment [8]. The inhibition of aggregation in experiment [2] was 8.2% (inactive). Besides, the nuclei count in experiment [2] came out at 102%; in experiment [3], 106%. In addition, the figures for the fluorescence slope in experiment [4] and in experiment [6] were -0.591 (inactive) and 0.00571 (inactive), respectively. Besides, in experiment [5], the NADPH fluorescence slope was -5.9e-05 (inactive).
In the case of `O=C(O)CCN1C(=O)c2ccccc2C1=O`, the cell count in experiment [1] was 325. The inhibition in experiment [1] was 5.2% (inactive); in experiment [3] it was -54.5% (inactive); in experiment [7] it was 14.6% (inactive); in experiment [8], 6.42% (inactive). In experiment [2], the inhibition of aggregation was -1.9% (inactive). In addition, the nuclei count stood at 91.2% in experiment [2] and 107% in experiment [3]. The fluorescence slope in experiment [4] is -0.585 (inactive); in experiment [6], 0.00348 (inactive). In addition, the NADPH fluorescence slope in experiment [5] is -3e-05 (inactive).
Turning to `O=C(OCc1cccs1)c1ccccc1NS(=O)(=O)c1ccc2c(c1)OCCO2`, the cell count in experiment [1] turned out to be 709. Also, the inhibition in experiment [1] is -6.7% (inactive); in experiment [3], 9.5% (inactive); in experiment [7], 3.25% (inactive); in experiment [8], -18.1% (inactive). Besides, in experiment [2], the inhibition of aggregation was 10.3% (inactive). The nuclei count worked out at 84.5% in experiment [2] and 108% in experiment [3]. In addition, the fluorescence slope in experiment [4] is -0.626 (inactive); in experiment [6] it was 0.00639 (inactive). In addition, the NADPH fluorescence slope in experiment [5] was -2.4e-05 (inactive).
Consider `CC(=O)c1cccc(NC(=O)c2ccc(NS(C)(=O)=O)cc2)c1`, for which, in experiment [1], the cell count amounted to 486. The inhibition in experiment [1] was -8.9% (inactive); in experiment [3] it was 32.6% (inactive); in experiment [7] it was 12.2% (inactive); in experiment [8], 15.9% (inactive). Moreover, in experiment [2], the inhibition of aggregation is 9% (inactive). Besides, the nuclei count amounted to 94.4% in experiment [2] and 98.5% in experiment [3]. Further, the fluorescence slope in experiment [4] is -0.444 (inactive); in experiment [6], 0.00538 (inactive). Moreover, in experiment [5], the NADPH fluorescence slope is -5.1e-05 (inactive).
Regarding `CC(C)(C)C(=O)N=C1SC2CS(=O)(=O)CC2N1c1ccc2c(c1)OCO2` (centres undefined), in experiment [1], the cell count was 454. Moreover, the inhibition in experiment [1] is 5.8% (inactive); in experiment [3], 6.6% (inactive); in experiment [7], -0.393% (inactive); in experiment [8] it was 7.75% (inactive). The inhibition of aggregation in experiment [2] is 2% (inactive). In addition, the nuclei count in experiment [2] turned out to be 96.6%; in experiment [3], 132%. The fluorescence slope in experiment [4] is -0.546 (inactive); in experiment [6], 0.0052 (inactive). Further, the NADPH fluorescence slope in experiment [5] was -4.1e-05 (inactive).
As to `Cn1c(=O)c2c(nc(SCC(=O)O)n2Cc2cccc(C(F)(F)F)c2)n(C)c1=O`, the cell count in experiment [1] came out at 204. Besides, the inhibition is -0.8% (inactive) in experiment [1], 9.2% (inactive) in experiment [3], 15.4% (inactive) in experiment [7] and 13.8% (inactive) in experiment [8]. Further, in experiment [2], the inhibition of aggregation is -19.7% (inactive). In addition, the results for the nuclei count in experiment [2] and in experiment [3] were 77.2% and 74.6%, respectively. The values for the fluorescence slope in experiment [4] and in experiment [6] were -0.531 (inactive) and 0.0052 (inactive), respectively. In addition, the NADPH fluorescence slope in experiment [5] was 6.2e-06 (inactive).
`CCOc1ccc(OCc2ccc(C(=O)Nc3cccc(C)n3)o2)cc1`: in experiment [1], the cell count was found to be 731. For the same molecule, the inhibition was -4.2% (inactive) in experiment [1], -43.1% (inactive) in experiment [3], -27% (inactive) in experiment [7] and -74% (inactive) in experiment [8]. Besides, the inhibition of aggregation in experiment [2] is -3.4% (inactive). Also, the nuclei count stood at 114% in experiment [2] and 117% in experiment [3]. Moreover, the values for the fluorescence slope in experiment [4] and in experiment [6] were -0.557 (inactive) and 0.00558 (inactive), respectively. Moreover, the NADPH fluorescence slope in experiment [5] is -6.3e-05 (inactive).
As for `CCCCOc1ccc(-c2nnn(CC(=O)Nc3ncc(CC(=O)OCC)s3)n2)cc1`, in experiment [1], the cell count was determined as 613. For the same molecule, the inhibition in experiment [1] is 36.4% (active); in experiment [3] it was -79% (inactive); in experiment [7] it was 13.5% (inactive); in experiment [8], 23.8% (inactive). Moreover, the inhibition of aggregation in experiment [2] was 18.6% (inactive). In addition, the nuclei count is 108% in experiment [2] and 79.4% in experiment [3]. The fluorescence slope is -0.4 (inactive) in experiment [4] and 0.00855 (inactive) in experiment [6]. Further, the NADPH fluorescence slope in experiment [5] was 6.8e-06 (inactive).
Turning to `Cc1c(C(=O)OC(C)C)[nH]c2c1C(=O)CCC2`, the cell count in experiment [1] amounted to 437. Besides, the inhibition in experiment [1] is -3.5% (inactive); in experiment [3], 54.6% (inactive); in experiment [7], -15.8% (inactive); in experiment [8] it was -50.8% (inactive). Besides, the inhibition of aggregation in experiment [2] is 15.4% (inactive). The results for the nuclei count in experiment [2] and in experiment [3] were 86.8% and 99%, respectively. Moreover, the values for the fluorescence slope in experiment [4] and in experiment [6] were -0.592 (inactive) and 0.00589 (inactive), respectively. Further, in experiment [5], the NADPH fluorescence slope is -3.8e-05 (inactive).
Turning to `CCC(=O)N1CCCc2cc(S(=O)(=O)N3CCCc4ccccc43)ccc21`, in experiment [1], the cell count stood at 684. The inhibition was 2.1% (inactive) in experiment [1], -142% (inactive) in experiment [3], 20% (inactive) in experiment [7] and 34% (inactive) in experiment [8]. In addition, in experiment [2], the inhibition of aggregation is -1.8% (inactive). Also, the nuclei count in experiment [2] worked out at 100%; in experiment [3], 125%. In addition, the fluorescence slope is -0.552 (inactive) in experiment [4] and 0.00501 (inactive) in experiment [6]. For the same molecule, the NADPH fluorescence slope in experiment [5] is 3.3e-05 (inactive).
